Measured values published in ChEMBL document CHEMBL3272176, “Nucleic acids. 16. Orally active derivatives of ara-cytidine” (1976).

Key:
L1210 [1] = experiment: Antitumor activity against mouse L1210 cells allografted in mouse assessed as increase in life span at 100 umol/kg/day, po using saline vehicle for 5 days 24 hrs after tumor inoculation; assay type: functional
How it was run: (§1)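 Mice were inoculated ip on day 0 with 1×10^6 L1210 cells each. Dosing started 24 h later, once daily for 5 days, in groups of eight. Survival was recorded to the nearest day. %ILS was calculated from median survival of treated vs control groups, with ≥25% counted as significant. For the plain-saline and HCl vehicles, compound was first wetted with a few drops of ethanol (<5% v/v).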

L1210 [2] = experiment: Antitumor activity against mouse L1210 cells allografted in mouse assessed as increase in life span at 200 umol/kg/day, po using saline vehicle for 5 days 24 hrs after tumor inoculation; assay type: functional; how it was run: as §1
L1210 [3] = experiment: Antitumor activity against mouse L1210 cells allografted in mouse assessed as increase in life span at 400 umol/kg/day, po using saline vehicle for 5 days 24 hrs after tumor inoculation; assay type: functional; how it was run: as §1
Rattus norvegicus [4] = experiment: Immunosuppression in experimental allergic encephalomyelitis rat model administered po for days 1 to 13 measured on day 17
Rattus norvegicus [5] = experiment: Immunosuppression activity in experimental allergic encephalomyelitis rat model administered po for days 1 to 13 measured on day 14
Rattus norvegicus [6] = experiment: Immunosuppression activity in rat assessed as reduction of adjuvant-induced acute inflammation administered po twice daily on days 0 to 14
Rattus norvegicus [7] = experiment: Immunosuppression activity in rat assessed as reduction of adjuvant-induced polyarthritis administered po twice daily on days 0 to 14 measured on day 21
Rattus norvegicus [8] = experiment: Immunosuppression activity in rat assessed as reduction of adjuvant-induced polyarthritis administered po twice daily for days 0 to 14 measured on day 15
L1210 [9] = experiment: Antitumor activity against mouse L1210 cells allografted in mouse assessed as increase in life span at 100 umol/kg/day, po using 0.1 N HCl vehicle for 5 days 24 hrs after tumor inoculation; assay type: functional; how it was run: as §1
L1210 [10] = experiment: Antitumor activity against mouse L1210 cells allografted in mouse assessed as increase in life span at 200 umol/kg/day, po using 0.1 N HCl vehicle for 5 days 24 hrs after tumor inoculation; assay type: functional; how it was run: as §1
L1210 [11] = experiment: Antitumor activity against mouse L1210 cells allografted in mouse assessed as increase in life span at 400 umol/kg/day, po using 0.1 N HCl vehicle for 5 days 24 hrs after tumor inoculation; assay type: functional; how it was run: as §1
L1210 [12] = experiment: Antitumor activity against mouse L1210 cells allografted in mouse assessed as increase in life span at 100 umol/kg/day, po using 0.9% (W/V) aqueous NaCl vehicle for 5 days 24 hrs after tumor inoculation; assay type: functional; how it was run: as §1
L1210 [13] = experiment: Antitumor activity against mouse L1210 cells allografted in mouse assessed as increase in life span at 200 umol/kg/day, po using 0.9% (W/V) aqueous NaCl vehicle for 5 days 24 hrs after tumor inoculation; assay type: functional; how it was run: as §1
L1210 [14] = experiment: Antitumor activity against mouse L1210 cells allografted in mouse assessed as increase in life span at 400 umol/kg/day, po using 0.9% (W/V) aqueous NaCl vehicle for 5 days 24 hrs after tumor inoculation; assay type: functional; how it was run: as §1
L1210 [15] = experiment: Antitumor activity against mouse L1210 cells allografted in mouse assessed as increase in life span at 100 umol/kg/day, po using 0.01 N HCl vehicle for 5 days 24 hrs after tumor inoculation; assay type: functional; how it was run: as §1
L1210 [16] = experiment: Antitumor activity against mouse L1210 cells allografted in mouse assessed as increase in life span at 200 umol/kg/day, po using 0.01 N HCl vehicle for 5 days 24 hrs after tumor inoculation; assay type: functional; how it was run: as §1
L1210 [17] = experiment: Antitumor activity against mouse L1210 cells allografted in mouse assessed as increase in life span at 400 umol/kg/day, po using 0.01 N HCl vehicle for 5 days 24 hrs after tumor inoculation; assay type: functional; how it was run: as §1
L1210 [18] = experiment: Antitumor activity against mouse L1210 cells allografted in mouse assessed as increase in life span at 100 umol/kg/day, po using 0.9% (W/V) aqueous NaCl vehicle for 5 days 24 hrs after tumor inoculation in presence of THU 10 mg/kg/day on days 1 to 5; assay type: functional; how it was run: as §1
L1210 [19] = experiment: Antitumor activity against mouse L1210 cells allografted in mouse assessed as increase in life span at 200 umol/kg/day, po using 0.9% (W/V) aqueous NaCl vehicle for 5 days 24 hrs after tumor inoculation in presence of THU 10 mg/kg/day on days 1 to 5; assay type: functional; how it was run: as §1
L1210 [20] = experiment: Antitumor activity against mouse L1210 cells allografted in mouse assessed as increase in life span at 100 umol/kg/day, ip using 0.9% (W/V) aqueous NaCl vehicle for 5 days 24 hrs after tumor inoculation; assay type: functional; how it was run: as §1
L1210 [21] = experiment: Antitumor activity against mouse L1210 cells allografted in mouse assessed as increase in life span at 200 umol/kg/day, ip using 0.9% (W/V) aqueous NaCl vehicle for 5 days 24 hrs after tumor inoculation; assay type: functional; how it was run: as §1
L1210 [22] = experiment: Antitumor activity against mouse L1210 cells allografted in mouse assessed as increase in life span at 400 umol/kg/day, ip using 0.9% (W/V) aqueous NaCl vehicle for 5 days 24 hrs after tumor inoculation; assay type: functional; how it was run: as §1
L1210 [23] = experiment: Antitumor activity against mouse L1210 cells allografted in mouse assessed as increase in life span at 400 umol/kg/day, po using 0.9% (W/V) aqueous NaCl vehicle for 5 days 24 hrs after tumor inoculation in presence of THU 10 mg/kg/day on days 1 to 5

Structure (SMILES)	inhibition (INH) (Rattus norvegicus [4]) [%]	inhibition (INH) (Rattus norvegicus [5]) [%]	inhibition (INH) (Rattus norvegicus [6]) [%]	inhibition (INH) (Rattus norvegicus [7]) [%]	inhibition (INH) (Rattus norvegicus [8]) [%]	ILS at 100 µmol/kg (L1210 [12]) [%]	ILS at 200 µmol/kg (L1210 [13]) [%]	ILS at 400 µmol/kg (L1210 [14]) [%]	also measured
Cl.Nc1ccn([C@@H]2O[C@H](COC(=O)c3ccccc3)[C@@H](O)[C@@H]2O)c(=O)n1	0	0	15	20	47	–	–	–	ILS at 100 µmol/kg (L1210 [1]): 15%; ILS at 200 µmol/kg (L1210 [2]): 31%; ILS at 400 µmol/kg (L1210 [3]): 62%
Cl.Nc1ccn([C@@H]2O[C@H](COC(=O)C34CC5CC(CC(C5)C3)C4)[C@@H](O)[C@@H]2O)c(=O)n1	7.9	5.4	4	28	31	–	–	–	ILS at 100 µmol/kg (L1210 [9]): 46%; ILS at 200 µmol/kg (L1210 [10]): 77%; ILS at 400 µmol/kg (L1210 [11]): 130%
CCCCCCCCCCCCCCCC(=O)OC[C@H]1O[C@@H](n2ccc(NC(=O)[C@H](CCCNC(=N)N)NC(=O)CNC(=O)OC(C)(C)C)nc2=O)[C@@H](O)[C@@H]1O.Cl	10.5	35.1	6	–	–	30	44	110	–
Cl.Nc1ccn([C@@H]2O[C@H](COC(=O)C3CC4CCN3CC4)[C@@H](O)[C@@H]2O)c(=O)n1 (stereo not given in full)	–	–	-2	0	5	–	–	–	ILS at 100 µmol/kg (L1210 [1]): 8%; ILS at 200 µmol/kg (L1210 [2]): 0%; ILS at 400 µmol/kg (L1210 [3]): 15%
Cl.Nc1ccn([C@@H]2O[C@H](COC(=O)c3cccnc3)[C@@H](O)[C@@H]2O)c(=O)n1	–	–	4	0	0	–	–	–	ILS at 100 µmol/kg (L1210 [15]): 31%; ILS at 200 µmol/kg (L1210 [16]): 46%; ILS at 400 µmol/kg (L1210 [17]): 69%
CC(C)(C)OC(=O)NCC(=O)N[C@@H](CCCNC(=N)N)C(=O)Nc1ccn([C@@H]2O[C@H](COC(=O)C34CC5CC(CC(C5)C3)C4)[C@@H](O)[C@@H]2O)c(=O)n1.Cl	10.5	5.4	1	18	50	21	43	93	–
CCCCCCCCCCCCCCCC(=O)OC[C@H]1O[C@@H](n2ccc(N)nc2=O)[C@@H](O)[C@@H]1O.Cl	13.2	8.1	13	6	11	–	–	–	ILS at 100 µmol/kg (L1210 [15]): 46%; ILS at 200 µmol/kg (L1210 [16]): 69%; ILS at 400 µmol/kg (L1210 [17]): 92%
CC(C)(C)OC(=O)NCC(=O)N[C@@H](CCCNC(=N)N)C(=O)Nc1ccn([C@@H]2O[C@H](COC(=O)c3ccccc3)[C@@H](O)[C@@H]2O)c(=O)n1.Cl	5.3	13.5	9	35	52	14	21	43	–
Nc1ccn([C@@H]2O[C@H](CO)[C@@H](O)[C@@H]2O)c(=O)n1 [CYTARABINE]	–	–	-4	7	20	15	38	62	ILS (L1210 [18]): 62%; ILS (L1210 [19]): 92%; ILS at 100 µmol/kg (L1210 [20]): 69%; ILS at 200 µmol/kg (L1210 [21]): 100%; ILS at 400 µmol/kg (L1210 [22]): 131%; ILS (L1210 [23]): 138%
